Reference: ChEMBL document CHEMBL2169868, “Flavone-based novel antidiabetic and antidyslipidemic agents” (J Med Chem, 2012)
Active and inactive are the calls of the source. No cut-off for these calls is given here.

Key:
Mus musculus [1] = assay: Antidiabetic activity in diabetic C57BL/KsJ db/db mouse model assessed as improvement in glucose tolerance in hyperglycemia at 3 mg/kg, po measured 2 hrs post dose; format: functional
[2] = Mean residence time in Sprague-Dawley rat at 2.5 mg/kg, iv by LC-MS/MS method; format: ADME, organism-based; parameters: dose 2.5 mg/kg, route intravenous; details: in vivo
In short: (§1)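 Male Sprague−Dawley rats given a single 2.5 mg/kg iv dose; one formulation was DMF/PG/water (2:4:4), 0.2 μ filtered. Blood drawn from 0.08 to 48 h. Plasma assayed by LC-MS/MS with linear range 0.78−400 ng/mL.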

Mus musculus [3] = assay: Antidiabetic activity in diabetic C57BL/KsJ db/db mouse model assessed as improvement in glucose tolerance in hyperglycemia at 100 mg/kg, po measured 2 hrs post dose; format: functional
Rattus norvegicus [4] = assay: AUC in Sprague-Dawley rat at 25 mg/kg, po by LC-MS/MS method; details: in vivo
Mus musculus [5] = assay: Antihyperglycemic activity in diabetic C57BL/KsJ db/db mouse model assessed as reduction in hyperglycemia at 25 mg/kg, po qd for 10 days; format: functional; parameters: scale not given: the % may be the effect or the level left
In short: (§2)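 db/db mice (C57BL/KsJ, 12−18 weeks, 40−50 g, glucose 200−350 mg/dL), housed at 23 ± 2.0 °C on a 12 h light cycle. Oral dosing daily for 10 days. Blood glucose checked each morning through day 9. Body weight recorded daily from day 1 to day 10. Mean % change versus vehicle, 5 mice per group; Student t test.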

Mus musculus [6] = assay: Antidiabetic activity in diabetic C57BL/KsJ db/db mouse model assessed as improvement in glucose tolerance in hyperglycemia at 10 mg/kg, po measured 2 hrs post dose; format: functional
[7] = Plasma clearance in Sprague-Dawley rat at 25 mg/kg, po by LC-MS/MS method; format: ADME, organism-based; parameters: dose 25 mg/kg, route oral
In short: (§3)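 Male Sprague−Dawley rats given a single 25 mg/kg oral dose (aqueous 0.5% methyl cellulose suspension for one compound). Blood drawn from 0.08 to 48 h. LC-MS/MS, linear range 0.78−400 ng/mL.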

[8] = Plasma clearance in Sprague-Dawley rat at 2.5 mg/kg, iv by LC-MS/MS method; format: ADME, organism-based; parameters: dose 2.5 mg/kg, route intravenous; in short: as §1
Mus musculus [9] = assay: Antidyslipidemic activity in diabetic C57BL/KsJ db/db mouse model assessed as increase in plasma HDL-C/cholesterol ratio at 25 mg/kg, po qd for 10 days; format: functional
In short: (§4)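 db/db mice (blood glucose 200−350, TG 170−250, cholesterol 170−250, HDL-C 32−40 mg/dL) dosed orally at 25 mg/kg daily for 10 days; retro-orbital blood taken on day 11 for plasma TG, cholesterol and HDL-C (and HDL-C/CHOL ratio); mean % change versus vehicle control, 5 mice per group; Student t test.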

Mus musculus [10] = assay: Antidyslipidemic activity in diabetic C57BL/KsJ db/db mouse model assessed as increase in plasma HDL-cholesterol level at 25 mg/kg, po qd for 10 days; format: functional; in short: as §4
Mus musculus [11] = assay: Antihyperglycemic activity in diabetic C57BL/KsJ db/db mouse model assessed as reduction in plasma insulin level in hyperglycemia at 25 mg/kg, po qd for 10 days; format: functional; parameters: scale not given: the % may be the effect or the level left
In short: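 db/db mice dosed orally every day for 10 days. On day 11, retro-orbital blood was drawn and plasma insulin measured. Mean % change versus vehicle-treated control, 5 mice per group; Student t test.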

Rattus norvegicus [12] = assay: AUC in Sprague-Dawley rat at 2.5 mg/kg, iv by LC-MS/MS method; details: in vivo
Mus musculus [13] = assay: Antidiabetic activity in diabetic C57BL/KsJ db/db mouse model assessed as reduction in postprandial glucose level in hyperglycemia at 3 mg/kg, po measured 2 hrs post dose; format: functional; parameters: scale not given: the % may be the effect or the level left
In short: (§5)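 db/db mice (C57BL/KsJ, 12−18 weeks, 40−50 g; selected by glucose 200−350 mg/dL) dosed orally daily for 10 consecutive days at 1, 3, 10, 25 or 50 mg/kg; postprandial blood glucose profile recorded on day 6 with food access interrupted; mean % change versus vehicle in 5 animals per group; Student t test.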

Mus musculus [14] = assay: Antidiabetic activity in diabetic C57BL/KsJ db/db mouse model assessed as reduction in postprandial glucose level in hyperglycemia at 10 mg/kg, po measured 2 hrs post dose; format: functional; parameters: scale not given: the % may be the effect or the level left; in short: as §5
[15] = Elimination half life in Sprague-Dawley rat at 25 mg/kg, po by LC-MS/MS method; format: ADME, organism-based; parameters: dose 25 mg/kg, route oral; details: in vivo, read-out: beta t1/2 (converted); in short: as §3
[16] = Cmax in Sprague-Dawley rat at 25 mg/kg, po by LC-MS/MS method; format: ADME, organism-based; parameters: dose 25 mg/kg, route oral; details: in vivo; in short: as §3
Mus musculus [17] = assay: Antidiabetic activity in diabetic C57BL/KsJ db/db mouse model assessed as improvement in glucose tolerance in hyperglycemia at 25 mg/kg, po measured 2 hrs post dose; format: functional
Mus musculus [18] = assay: Antidiabetic activity in diabetic C57BL/KsJ db/db mouse model assessed as improvement in glucose tolerance in hyperglycemia at 1 mg/kg, po measured 2 hrs post dose; format: functional
[19] = Cmax in Sprague-Dawley rat at 2.5 mg/kg, iv by LC-MS/MS method; format: ADME, organism-based; parameters: dose 2.5 mg/kg, route intravenous; details: in vivo; in short: as §1
Mus musculus [20] = assay: Antidyslipidemic activity in diabetic C57BL/KsJ db/db mouse model assessed as reduction in plasma triglyceride level at 25 mg/kg, po qd for 10 days; format: functional; parameters: scale not given: the % may be the effect or the level left; in short: as §4
Rattus norvegicus [21] = assay: Volume of distribution in Sprague-Dawley rat at 25 mg/kg, po by LC-MS/MS method; format: ADME, organism-based; parameters: dose 25 mg/kg, route oral; details: in vivo; in short: as §3
Mus musculus [22] = assay: Reduction in body weight in diabetic C57BL/KsJ db/db mouse model in hyperglycemia at 25 mg/kg, po qd for 10 days relative to untreated control; format: functional; in short: as §2
Mus musculus [23] = assay: Antidyslipidemic activity in diabetic C57BL/KsJ db/db mouse model assessed as reduction in plasma cholesterol level at 25 mg/kg, po qd for 10 days; format: functional; parameters: scale not given: the % may be the effect or the level left; in short: as §4
Mus musculus [24] = assay: Antihyperglycemic activity in diabetic C57BL/KsJ db/db mouse model assessed as improvement in glucose tolerance in hyperglycemia at 25 mg/kg, po qd for 10 days; format: functional
In short: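 Male/female C57BL/KsJ db/db mice, 12−18 weeks, 40−50 g, selected for glucose 200−350 mg/dL. Oral dosing daily for 10 days. OGTT on day 10 after an overnight fast: compound at −30 min, then 3 g/kg oral glucose at 0 min. Glucose read at 30, 60, 90 and 120 min. AUC taken versus vehicle, 5 mice per group.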

[25] = Volume of distribution in Sprague-Dawley rat at 2.5 mg/kg, iv by LC-MS/MS method; format: ADME, organism-based; parameters: dose 2.5 mg/kg, route intravenous; details: in vivo; in short: as §1
[26] = Mean residence time in Sprague-Dawley rat at 25 mg/kg, po by LC-MS/MS method; format: ADME, organism-based; parameters: dose 25 mg/kg, route oral; details: in vivo; in short: as §3
[27] = Elimination half life in Sprague-Dawley rat at 2.5 mg/kg, iv by LC-MS/MS method; format: ADME, organism-based; parameters: dose 2.5 mg/kg, route intravenous; details: in vivo, read-out: beta t1/2 (converted); in short: as §1
Mus musculus [28] = assay: Antidiabetic activity in diabetic C57BL/KsJ db/db mouse model assessed as reduction in postprandial glucose level in hyperglycemia at 50 mg/kg, po measured 2 hrs post dose; parameters: scale not given: the % may be the effect or the level left
[29] = Oral bioavailability in Sprague-Dawley rat at 25 mg/kg by LC-MS/MS method; format: ADME, organism-based; details: in vivo; in short: as §3
Mus musculus [30] = assay: Antidiabetic activity in diabetic C57BL/KsJ db/db mouse model assessed as reduction in postprandial glucose level in hyperglycemia at 1 mg/kg, po measured 2 hrs post dose; format: functional; parameters: scale not given: the % may be the effect or the level left; in short: as §5
[31] = Tmax in Sprague-Dawley rat at 25 mg/kg, po by LC-MS/MS method; format: ADME, organism-based; parameters: dose 25 mg/kg, route oral; details: in vivo; in short: as §3
Mus musculus [32] = assay: Antidiabetic activity in diabetic C57BL/KsJ db/db mouse model assessed as reduction in postprandial glucose level in hyperglycemia at 25 mg/kg, po measured 2 hrs post dose; format: functional; parameters: scale not given: the % may be the effect or the level left; in short: as §5

SMILES: CC(C)NC[C@H](O)COc1ccc2c(=O)cc(-c3cc(O)cc(O)c3)oc2c1
- Activity (Mus musculus [1]): 19.7%
- MRT [2]: 4.9 h
- Activity (Mus musculus [3]): 49.2%
- AUC (Rattus norvegicus [4]): 39.5 ng·h/mL
- Activity (Mus musculus [5]): 45.6%
- Activity (Mus musculus [6]): 30.7%
- CL/F [7]: 54.5 mL/min/kg
- clearance [8]: 55 mL/min/kg
- Percent increase in HDL-C/cholesterol ratio vs vehicle (Mus musculus [9]): 68.7
- Activity (Mus musculus [10]): 23.1%
- Activity (Mus musculus [11]): 39.2%
- AUC (Rattus norvegicus [12]): 756 ng·h/mL
- Activity (Mus musculus [13]): 27.1%
- Activity (Mus musculus [14]): 31.2%
- half-life [15]: 3.39 h
- Cmax [16]: 21.2 ng/mL
- Activity (Mus musculus [17]): 41.1%
- Activity (Mus musculus [18]): 12%
- Cmax [19]: 1810 ng/mL
- Activity (Mus musculus [20]): 21%
- Vd (Rattus norvegicus [21]): 16.18 L/kg
- Activity (Mus musculus [22]): inactive
- Activity (Mus musculus [23]): 27%
- Activity (Mus musculus [24]): 29.7%
- Vd [25]: 16.2 L/kg
- MRT [26]: 5.96 h
- half-life [27]: 4.83 h
- Activity (Mus musculus [28]): 35.4%
- bioavailability [29]: 0.52%
- Activity (Mus musculus [30]): 12.1%
- Tmax [31]: 0.33 h
- Activity (Mus musculus [32]): 31.6%
